OXTR potentiate – potentiators of human oxytocin receptor. CHO-OTR cells, Fluo-8 calcium fluorescence, potentiator mode; 0% = oxytocin EC15, 100% = EC100. AID 2445. 0.061% of 320,000 active. activation, % at 3 µM. P30559;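 active = activation above that plate's cutoff, the mean activation of tested compounds plus 3 SD, cut at about 6.6% in these data, passing the limit was not always enough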;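 also: 100% uses oxytocin at 75 nM as the full agonist control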
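assay system = CHO-OTR cells, human receptor | schedule = compound 6 min at room temperature before oxytocin, 100 s read | detection = Fluo-8 intracellular calcium fluorescence, ex 470-495, em 515-575 nm | evaluation = normalized max/min fluorescence ratio, % activation | control set = EC15 oxytocin alone as 0%, 75 nM oxytocin (EC100) as 100%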
V1R ag counter – V1a receptor agonism, counter-screen for OXTR agonists. P37288. CHO-V1R cells, Fluo-8 calcium fluorescence, agonist mode; 0% DMSO, 100% 3 nM vasopressin. activation, % at 3 µM. 0.25% of 320,000 active. AID 2797;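 active = activation above the mean activation of all tested compounds plus 3 SD, per screening run, cut at about 20% in these data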;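 also: signal is peak over basal fluorescence ratio across a 100 second FLIPR read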
TRPML3 ag – agonists of human TRPML3 channel. activation, % at 3 µM. 0.29% of 220,000 active. HEK293 TRPML3-YFP, Fluo-8 calcium fluorescence; 100% = the carbachol control signal;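 active = activation above its plate's cutoff, the mean activation of the plate's test wells plus 3 SD, cut at about 12% in these data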;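 also: 0% = DMSO only wells and 100% = carbachol wells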
Target sequence (Q8TDD5 whole entry, looked up): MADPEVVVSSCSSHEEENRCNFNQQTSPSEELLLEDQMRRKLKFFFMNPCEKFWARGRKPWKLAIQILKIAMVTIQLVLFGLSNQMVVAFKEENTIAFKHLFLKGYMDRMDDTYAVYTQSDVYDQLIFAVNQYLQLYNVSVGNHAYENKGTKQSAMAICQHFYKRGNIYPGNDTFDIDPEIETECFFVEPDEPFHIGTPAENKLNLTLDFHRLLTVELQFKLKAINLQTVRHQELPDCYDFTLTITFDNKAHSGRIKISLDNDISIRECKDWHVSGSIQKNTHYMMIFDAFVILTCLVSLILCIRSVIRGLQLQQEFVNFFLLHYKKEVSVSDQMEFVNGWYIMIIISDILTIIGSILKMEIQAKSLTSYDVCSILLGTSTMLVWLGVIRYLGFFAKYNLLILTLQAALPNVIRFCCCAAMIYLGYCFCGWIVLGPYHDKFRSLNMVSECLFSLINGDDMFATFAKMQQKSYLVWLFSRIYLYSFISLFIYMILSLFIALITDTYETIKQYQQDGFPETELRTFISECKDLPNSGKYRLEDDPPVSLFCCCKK
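Test system – HEK293 line with stable expression of human TRPML3-YFP channel · Control set – carbachol 87 µM final as high control (100%), DMSO as low control (0%) · Signal – Fluo-8 calcium dye fluorescence, ex 470-495, em 515-575 nm · Incubation – 1-h 37 °C dye load, 5-s basal, 120-s post-compound reads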
OXTR agonist – activates the human oxytocin receptor; P30559; CHO-OTR cells, Fluo-8 calcium fluorescence; normalized: DMSO 0%, oxytocin 100%; activation, % at 3 µM; 0.32% of 320,000 active;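 active = activation above the mean of all tested compounds plus 3 SD, cutoff set per screening run, cut at about 20% in these data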;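 also: peak over basal fluorescence ratio from a 100 s FLIPR kinetic read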
TRPN1 ag – activates the zebrafish TRPN1 channel. HEK293 zebrafish TRPN1-YFP, Fluo-8 calcium fluorescence; 100% = response to 87 µM carbachol. activation, % at 3 µM. 0.18% of 220,000 active;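 active = activation above its plate's cutoff, the mean activation of test wells on that plate plus 3 SD, cut at about 19% in these data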;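 also: 0% = DMSO alone and 100% = 87 µM carbachol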
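Control set: carbachol 87 µM as high control, DMSO as low control; system: HEK293 stable line with zebrafish TRPN1-YFP; read-out: % activation versus carbachol response; detection: intracellular calcium fluorescence with Fluo-8; doses: single test compound dose, 3 µM nominal, 0.3% DMSO; schedule: dye 1 h 37 °C plus 30 min RT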
OXTR ag confirm – human OXTR agonism, confirmation; shares compounds with OXTR agonist; CHO-OTR cells, Fluo-8 calcium fluorescence, agonist; activation, % at 3 µM; 20% of 390 active; AID 434963;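 active = mean activation above about 20% derived from the earlier single-dose screen, limit read from the data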;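 also: peak over minimum fluorescence ratio per well during a 100 second FLIPR read; 0% = DMSO alone and 100% = oxytocin high control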
V1aR counter 3x – counter-screen for oxytocin receptor agonists: V1a receptor agonists; shares compounds with OXTR agonist; CHO-V1R cells, Fluo-8 calcium fluorescence, agonist; activation, % at 3 µM; 10% of 390 active; AID 434991;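 active = mean activation over triplicate exceeds the hit threshold set in the earlier primary screen, cut at about 20% in these data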;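 also: peak over basal fluorescence ratio within a 100 second read; 0% = DMSO alone and 100% = 3 nM vasopressin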
An asterisk follows results filed as active; . = no result given. Compounds with a hit are over-represented: about 0.55% of the library has one in this group of screens.

SMILES | OXTR potentiate | V1R ag counter | TRPML3 ag | OXTR agonist | TRPN1 ag | OXTR ag confirm | V1aR counter 3x
CC(C)(C)NC(=O)[C@@H]1CN(Cc2cccnc2)CCN1C[C@@H](O)C[C@@H](Cc1ccccc1)C(=O)N[C@H]1c2ccccc2C[C@H]1O | 0.9 | 0.2 | . | -1.4 | . | . | .
O=C(Cc1n[nH]c(=O)[nH]c1=O)N/N=C/CCc1ccccc1 | 2.2 | 0.8 | 0.7 | 0.2 | 0.1 | . | .
COc1ccccc1Oc1ccc2c(c1)C(=O)N(c1ccc(O)cc1)C2=O | -17.8 | 7.3 | 0.7 | 25.6* | 0.7 | 0.7 | 3.9
Cc1cccc(OCC(O)Cn2c(=N)n(Cc3ccccc3)c3ccccc32)c1 (stereo unspecified) | -12.6 | 17.9 | -1.2 | 30.9* | -0.7 | 7.4 | 6.2
CN(c1ccccc1)c1ccc(/C=C/[N+](=O)[O-])cc1 | -11.7 | 15.2 | 10.1 | 28.8* | 16.5 | 25.6* | 32.4*
Cc1ccc2nc(-c3ccccc3)cc(C(=O)N3CCN(S(=O)(=O)c4c(C)noc4C)CC3)c2c1 | 0.5 | 1.1 | . | 0.5 | . | . | .
CC(=O)Nc1ccc(NC(=O)COC(=O)C2(c3ccc(Cl)cc3)CCCC2)cc1 | -10.7 | 17.6 | 3.7 | 19.8* | 11.3 | 12.7 | 11.9
Cc1ccc(NC(=O)C2CCC(CNC(=O)[C@@H]3Cc4ccccc4CN3)CC2)cc1 (stereo partly specified) | -4.7 | 3.0 | . | -0.6 | . | . | .
CSc1ccc2c(c1)N(CCC1CCCCN1C)c1ccccc1S2 (stereo unspecified) | -10.0 | 8.6 | 1.5 | 23.6* | 2.5 | 16.1 | 5.5
Nc1nc2ccccc2n1CCOc1ccc(Br)cc1 | -14.8 | 7.4 | . | 21.4* | . | 1.2 | 0.1
Oc1ccc(C[C@@H]2CNCCN2CCC23CC4CC(CC(C4)C2)C3)cc1 | -16.4 | 8.0 | . | 20.4* | . | 9.3 | 2.8
CCOC(=O)c1ccc(S(=O)(=O)NCC(C)(C)N2CCOCC2)cc1 | -0.1 | -0.5 | 1.2 | 0.9 | 0.4 | . | .
COc1ccc(NS(=O)(=O)c2ccc(-n3nnc4ccccc43)c([N+](=O)[O-])c2)cc1 | -10.9 | 8.0 | 1.7 | 23.5* | 8.2 | 13.1 | 8.2
Cc1ccc(-c2nn(-c3ccccc3)cc2CSC(=N)N)cc1 | -12.4 | 12.2 | 0.6 | 23.7* | 1.8 | 4.4 | 5.3
CN(CCOc1ccccc1)CC(=O)Nc1ccc(S(=O)(=O)N2CCCC2)cc1 | -1.0 | 1.5 | 0.7 | 0.8 | 1.7 | . | .
COc1ccccc1Oc1ccc2c(c1)C(=O)N(CC(=O)O)C2=O | -1.9 | 0.4 | . | 0.9 | . | . | .
Nc1nc2ccccc2n1CCOc1ccc(Cl)cc1 | -8.1 | 5.8 | . | 6.2 | . | . | .
COc1ccc(Cl)cc1NC(=O)NCC1CCN(Cc2cc(C)ccc2C)CC1 | -18.8 | 18.0 | . | 21.3* | . | 6.5 | 4.3
COc1ccc(NS(=O)(=O)c2cccc(C(=O)NNC(=O)c3cc(S(N)(=O)=O)ccc3OC)c2)cc1 | 0.6 | -0.8 | . | 0.4 | . | . | .
O=C(OCc1ccccc1Cl)C1CC(=O)N(Cc2ccco2)C1 (stereo unspecified) | -8.8 | -0.6 | . | 0.1 | . | . | .
COc1ccc(S(=O)(=O)NN(C)C)cc1N(C)S(=O)(=O)c1ccc(Cl)cc1 | -4.7 | -0.3 | 0.4 | 0.1 | 0.8 | . | .
O=C1OC(CCl)CN1Cc1ccc([N+](=O)[O-])cc1 (stereo unspecified) | -0.1 | 0.3 | . | 0.3 | . | . | .
Cc1ccc(Oc2c(CO)c(-c3ccccc3)nn2C)cc1 | -19.0 | 6.1 | 4.5 | 1.7 | 7.6 | . | .
CCOC(=O)c1c(CSC(=N)N)n(C)c2cc(Br)c(OC(C)=O)cc12 | -9.5 | -0.4 | 0.9 | -0.6 | 0.7 | . | .
CCOC(=O)N1CCN(S(=O)(=O)c2ccc(OC)c(Cl)c2Cl)CC1 | -17.2 | 3.4 | 0.5 | 4.2 | 1.8 | . | .
O=C(NCC1CCN(Cc2cccc(Cl)c2)CC1)Nc1ccc(Cl)cc1 | -21.3 | 18.7 | . | 23.4* | . | 5.4 | 5.8
COc1ccc(Nc2nc(-c3ccccc3)nc3ccccc23)c(OC)c1 | -27.2 | 5.8 | -0.2 | 29.7* | 0.7 | -0.4 | 0.0
c1cc2c(cc1C1CCCCC1)c1c3n2CCCNC3CCC1 (stereo unspecified) | -2.4 | 17.9 | 0.7 | 26.2* | 4.9 | 1.4 | 0.6
